Results published in ChEMBL document CHEMBL4038269, “Design, synthesis and evaluation of novel feruloyl-donepezil hybrids as potential multitarget drugs for the treatment of Alzheimer's disease” (Eur J Med Chem, 2017).
Activity calls are given as the source filed them.

Legend:
Acetylcholinesterase = Acetylcholinesterase (Electrophorus electricus, UniProt O42275); test: Inhibition of Electrophorus electricus AChE using acetylthiocholine iodide as substrate pretreated for 10 mins followed by substrate addition measured at 12 secs interval for 5 mins by Ellman's method
[1] = Antioxidant activity assessed as DPPH radical scavenging activity measured after 30 mins; type: functional
In short: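 DPPH scavenging: compound at 12.5, 25, 50 and 100 µM in ethanol (4 mL) mixed with 1 mL of 0.5 mM DPPH in ethanol. Shaken 30 min at room temperature, absorbance read at 517 nm. % inhibition = (A control − A sample)/A control × 100. Run in triplicate; EC50 obtained by linear regression of mean values.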

Cholinesterase = Cholinesterase (Equus caballus, UniProt P81908); test: Inhibition of equine serum BuChE using butyrylthiocholine iodide as substrate pretreated for 10 mins followed by substrate addition measured at 12 secs interval for 5 mins by Ellman's method
In short: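 Ellman assay in 0.1 M sodium phosphate pH 7.4, enzyme 0.5 U/mL, DTNB 10 mM; concentration series preincubated 10 min before butyrylthiocholine iodide ([…]); A412 over 5 min at 12 s intervals. IC50 from fitted concentration-response curves, geometric mean of independent experiments, each in triplicate; DMSO ≤0.2% final.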

SH-SY5Y [2] = test: Antioxidant activity in human SH-SY5Y cells assessed as reduction in H2O2-induced reactive oxygen species formation measured after 24 hrs by DCFH-DA probe based fluorescence assay; type: functional, cell-based
SH-SY5Y [3] = test: Antioxidant activity in human SH-SY5Y cells assessed as reduction in H2O2-induced reactive oxygen species formation at 40 uM measured after 24 hrs by DCFH-DA probe based fluorescence assay relative to control; type: functional; set-up: scale not given: the % may be the effect or the level left
Mus musculus [4] = test: Anti-inflammatory activity in Swiss mouse model of LPS-induced peritonitis assessed as inhibition of leukocyte migration at 100 umol/kg, po pretreated for 30 mins followed by LPS challenge measured after 4 hrs by Neubauer chamber method; type: functional, organism-based
In short: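 Adult male Swiss mice (22-28 g), n=8 per group, dosed orally with 100 µmol/kg or vehicle (saline + DMSO 2%). 30 min later E. coli 026:B6 LPS, 100 µg/kg i.p. in sterile saline. Killed at 4 h by halothane overdose. Peritoneum lavaged with 10 ml PBS containing 0.5% sodium citrate. Total leukocytes counted in a Neubauer chamber, expressed as cells per cavity, mean ± SEM.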

[5] = Metal chelating activity assessed as compound-Fe3+ complex formation at 75 uM after 30 mins by UV-Vis spectrophotometric method; type: functional
In short: (§1)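 UV-Vis spectra in ethanol of compound at 75 µM alone or after 30 min incubation with CuSO4, FeSO4, FeCl3 or ZnCl2 (150 µM). Absorption maxima recorded.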

[6] = Cytotoxicity against human SH-SY5Y cells assessed as reduction in cell viability at 40 uM after 24 hrs by MTT assay relative to control; type: cell-based; details: read-out: INH
In short: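 SH-SY5Y cells seeded at 2 x 10^4 cells/well, grown 24 h, then exposed to compound 1.25–40 µM for 24 h at 37 °C. MTT (5 mg/mL in PBS) added for 2 h and formazan dissolved in isopropanol. Read at 570 nm, reference 690 nm. Viability loss reported as percent at the top concentration, 40 µM.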

[7] = Metal chelating activity assessed as absorption maximum for compound-Cu2+ complex formation at 75 uM after 30 mins by UV-Vis spectrophotometric method (reference value: 237.2 nanometer); type: functional; in short: as §1
Mus musculus [8] = test: Neurotoxicity in Swiss mouse assessed as induction of motor impairment at 100 umol/kg, po measured after 1 hr by open filed test; type: toxicity, organism-based; details: in vivo
In short: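 Male Swiss mice (n=8) given vehicle or compound orally 1 h before open-field test. Crossings of the central four and peripheral 12 squares counted separately.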

Mus musculus [9] = test: In vivo inhibition of COX-1 activity in carrageenan-induced Swiss mouse serum at 100 umol/kg, po pretreated for 1 hr followed by carrageenan challenge after 3 hrs by ELISA relative to control; type: functional
In short: (§2)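 Male Swiss mice given oral drug (100 µmol/kg) or vehicle 1 h before intraplantar carrageenan (legend: 400 µg/paw). At 3 h, animals anaesthetised with chloral hydrate and cardiac blood taken. Serum separated (1500 rpm, 20 min) and frozen at -70 °C. COX-1, COX-2 and 5-LOX measured by specific sandwich ELISA at 450 nm. Expressed as % enzymatic activity, mean ± SEM, n=8.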

SH-SY5Y [10] = test: Antioxidant activity in human SH-SY5Y cells assessed as increase in GSH level at 20 uM after 24 hrs by MCB probe based assay relative to control; type: functional
In short: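 SH-SY5Y cells (DMEM, 10% FBS, 37 °C, 5% CO2) seeded at 2 x 10^4 cells/well and grown 24 h. Treated with 20 µM compound for 3-24 h. Then 50 µM monochlorobimane in PBS for 30 min at 37 °C. GSH fluorescence read at ex 360/em 465 nm, as % of control cells. Mean ± SD of three independent experiments.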

[11] = Metal chelating activity assessed as absorption maximum for compound-Fe2+ complex formation at 75 uM after 30 mins by UV-Vis spectrophotometric method (reference value: 237.2 nanometer); type: functional; in short: as §1
Mus musculus [12] = test: Antiinflammatory activity in formalin-induced nociception Swiss mouse model assessed as reduction in time spent licking formalin injected hind paw during inflammatory phase at 100 umol/kg, po pretreated for 1 hr followed by formalin challenge measured after 20 to 30 mins; type: functional, organism-based
In short: (§3)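 Male Swiss mice (22-28 g), n=8 per group, given oral vehicle (saline + DMSO 2%) or 100 µmol/kg 1 h before formalin (5% in 0.9% saline, 20 µl) into the right hind paw sub-plantar region. Morphine 39 µmol/kg i.p. was given 30 min before. Paw-licking time recorded at 0–5 min (neurogenic phase) and 20–30 min (inflammatory phase).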

[13] = Metal chelating activity assessed as absorption maximum for compound-Zn2+ complex formation at 75 uM after 30 mins by UV-Vis spectrophotometric method; type: functional; in short: as §1
Mus musculus [14] = test: Anti-inflammatory activity in Swiss mouse assessed as reduction in carrageenan-induced paw edema at 100 umol/kg, po pretreated for 1 hr followed by carrageenan challenge after 3 hrs by plethysmometer; type: functional, organism-based
In short: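 Adult male Swiss mice (22-28 g), fasted overnight, given vehicle (DMSO 2% in sterile saline) or 100 µmol/kg orally 1 h before intraplantar carrageenan. Methods give 400 µg/20 µl and n=10 per group; figure legend gives 100 µg/paw and n=8. Right hind paw volume read by plethysmometer at 1, 3 and 5 h. Reported as change in µL from basal volume, mean ± SEM.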

SH-SY5Y [15] = test: Antioxidant activity in human SH-SY5Y cells assessed as reduction in H2O2-induced reactive oxygen species formation at 10 uM measured after 24 hrs by DCFH-DA probe based fluorescence assay; type: functional, cell-based
Mus musculus [16] = test: In vivo inhibition of COX-2 activity in carrageenan-induced Swiss mouse serum at 100 umol/kg, po pretreated for 1 hr followed by carrageenan challenge after 3 hrs by ELISA relative to control; type: functional; in short: as §2
Mus musculus [17] = test: Antinociceptive activity in carrageenan-induced Swiss mouse model of mechanical hyperalgesia at 100 umol/kg, po pretreated for 1 hr followed by carrageenan challenge measured at 3 hrs post dose by Von Frey filament assay; type: functional, organism-based
In short: (§4)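 Male Swiss mice (n=8) dosed orally with 100 µmol/kg or vehicle 1 h before intraplantar carrageenan (100 µg/paw). Mechanical threshold measured by up-and-down Von Frey method after 60 min acclimation on a wire screen. Started at 0.4 g filament, ≥6 trials at 10 s intervals, about 4 s per application. Reported as mean threshold in grams ± SEM.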

SH-SY5Y [18] = test: Pro-oxidant activity in human SH-SY5Y cells assessed as increase in H2O2-induced reactive oxygen species formation at 20 to 40 uM pretreated for 24 hrs followed by H2O2 addition by DCFH-DA probe based fluorescence assay; type: ADME, cell-based
Mus musculus [19] = test: Antinociceptive activity in carrageenan-induced Swiss mouse model of mechanical hyperalgesia at 100 umol/kg, po pretreated for 1 hr followed by carrageenan challenge measured at 3 hrs to 7 hrs post dose by Von Frey filament assay; type: functional, organism-based; in short: as §4
[20] = biological target: Cholinesterase (Equus caballus) (UniProt P81908); test: Inhibition of equine serum BuChE at 30 uM using butyrylthiocholine iodide as substrate pretreated for 10 mins followed by substrate addition measured at 12 secs interval for 5 mins by Ellman's method relative to control
[21] = biological target: Acetylcholinesterase (Electrophorus electricus) (UniProt O42275); test: Inhibition of Electrophorus electricus AChE at 30 uM using acetylthiocholine iodide as substrate pretreated for 10 mins followed by substrate addition measured at 12 secs interval for 5 mins by Ellman's method relative to control
In short: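 Enzyme (0.5 U/mL) with DTNB (10 mM) in 0.1 M sodium phosphate pH 7.4; compound at 30 μM preincubated 10 min, then acetylthiocholine or butyrylthiocholine iodide added ([…]); A412 read every 12 s for 5 min. Velocity as percent of vehicle control; means and pooled SD from 2-4 experiments in triplicate. DMSO ≤0.2% final.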

Mus musculus [22] = test: Antiinflammatory activity in formalin-induced nociception Swiss mouse model assessed as reduction in time spent licking formalin injected hind paw during neurogenic phase at 100 umol/kg, po pretreated for 1 hr followed by formalin challenge measured up to 5 mins; type: functional, organism-based; in short: as §3
[23] = Homo sapiens, SH-SY5Y, 24 h, read-out: IC50

Sequence of Acetylcholinesterase (O42275 whole entry): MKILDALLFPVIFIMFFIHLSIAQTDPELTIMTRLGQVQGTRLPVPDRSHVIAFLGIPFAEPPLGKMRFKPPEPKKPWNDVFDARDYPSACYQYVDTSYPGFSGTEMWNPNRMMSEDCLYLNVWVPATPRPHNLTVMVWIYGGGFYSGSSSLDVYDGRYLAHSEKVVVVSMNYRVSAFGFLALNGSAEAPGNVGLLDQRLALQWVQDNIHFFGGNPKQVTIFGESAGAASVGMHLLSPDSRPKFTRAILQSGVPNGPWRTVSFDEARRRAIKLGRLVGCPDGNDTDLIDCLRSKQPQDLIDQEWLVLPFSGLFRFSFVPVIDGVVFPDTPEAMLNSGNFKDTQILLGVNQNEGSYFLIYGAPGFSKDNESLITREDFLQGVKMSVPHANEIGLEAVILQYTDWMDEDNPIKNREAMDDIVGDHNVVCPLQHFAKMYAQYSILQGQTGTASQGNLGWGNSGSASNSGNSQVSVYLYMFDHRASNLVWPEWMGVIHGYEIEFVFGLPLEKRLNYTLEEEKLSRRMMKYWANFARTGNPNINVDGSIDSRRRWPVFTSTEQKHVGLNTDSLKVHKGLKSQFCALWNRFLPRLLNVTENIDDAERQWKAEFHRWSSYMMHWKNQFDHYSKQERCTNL
Sequence of Cholinesterase (P81908 whole entry): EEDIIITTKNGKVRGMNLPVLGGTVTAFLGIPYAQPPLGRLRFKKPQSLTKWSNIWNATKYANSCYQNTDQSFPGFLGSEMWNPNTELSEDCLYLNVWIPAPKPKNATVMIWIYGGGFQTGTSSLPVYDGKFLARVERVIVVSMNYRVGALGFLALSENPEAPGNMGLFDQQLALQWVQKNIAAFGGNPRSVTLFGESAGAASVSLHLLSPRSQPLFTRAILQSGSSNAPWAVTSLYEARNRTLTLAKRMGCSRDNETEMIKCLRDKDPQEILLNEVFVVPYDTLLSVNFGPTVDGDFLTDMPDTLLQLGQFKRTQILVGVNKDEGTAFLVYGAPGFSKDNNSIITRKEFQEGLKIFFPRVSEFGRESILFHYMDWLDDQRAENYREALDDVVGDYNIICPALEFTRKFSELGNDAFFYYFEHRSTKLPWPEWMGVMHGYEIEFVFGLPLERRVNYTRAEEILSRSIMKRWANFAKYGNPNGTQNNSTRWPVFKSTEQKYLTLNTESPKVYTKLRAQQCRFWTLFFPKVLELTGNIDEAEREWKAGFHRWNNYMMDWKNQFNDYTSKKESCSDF
Sequence of Cholinesterase (Equus caballus) (P81908 whole entry): as above
Sequence of Acetylcholinesterase (Electrophorus electricus) (O42275 24-633 limits assumed): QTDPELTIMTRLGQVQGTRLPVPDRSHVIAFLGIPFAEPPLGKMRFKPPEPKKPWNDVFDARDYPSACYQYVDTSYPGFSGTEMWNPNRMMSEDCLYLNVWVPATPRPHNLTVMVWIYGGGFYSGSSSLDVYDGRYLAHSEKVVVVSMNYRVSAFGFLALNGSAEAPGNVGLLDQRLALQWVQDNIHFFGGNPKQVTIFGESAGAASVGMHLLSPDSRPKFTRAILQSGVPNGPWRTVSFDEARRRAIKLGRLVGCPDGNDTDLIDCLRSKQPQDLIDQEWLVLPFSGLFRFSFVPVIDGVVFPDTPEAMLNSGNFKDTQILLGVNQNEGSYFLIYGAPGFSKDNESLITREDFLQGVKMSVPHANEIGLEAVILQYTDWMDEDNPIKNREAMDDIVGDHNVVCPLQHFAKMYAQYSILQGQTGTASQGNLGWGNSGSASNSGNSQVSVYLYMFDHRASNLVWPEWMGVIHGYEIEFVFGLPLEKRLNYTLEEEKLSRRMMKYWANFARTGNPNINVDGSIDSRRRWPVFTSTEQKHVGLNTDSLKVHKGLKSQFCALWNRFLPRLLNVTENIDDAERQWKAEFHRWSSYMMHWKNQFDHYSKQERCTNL

COc1ccc(/C=C/C(=O)OCC2CCN(Cc3ccccc3)CC2)cc1O
IC50 (Acetylcholinesterase): > 30 µM
EC50 [1]: > 100 µM

COc1cc(/C=C/C(=O)CC(=O)/C=C/c2ccc(O)c(OC)c2)ccc1O [CURCUMIN]
IC50 (Cholinesterase): > 300 µM

COc1cc2c(cc1OC)C(=O)C(CC1CCN(Cc3ccccc3)CC1)C2 (configuration not stated) [DONEPEZIL]
IC50 (SH-SY5Y [2]; sh-sy5y): Not Active
Activity (SH-SY5Y [3]): <50%

COc1cc(/C=C/C(=O)OCC2CCN(Cc3ccc(N4CCOCC4)cc3)CC2)ccc1O
IC50 (Acetylcholinesterase): > 30 µM
EC50 [1]: 73.8 µM

COc1ccc(CN2CCC(COC(=O)/C=C/c3ccc(OC)c(O)c3)CC2)cc1
IC50 (Acetylcholinesterase): > 30 µM
EC50 [1]: > 100 µM

COc1ccc(CN2CCC(COC(=O)/C=C/c3ccc(O)c(OC)c3)CC2)cc1
IC50 (Acetylcholinesterase): > 30 µM
EC50 [1]: 78.1 µM

Cc1c(C)c2c(c(C)c1O)CCC(C)(C(=O)O)O2 (configuration not stated) [TROLOX]
EC50 [1]: 4.86 µM

COc1cc(/C=C/C(=O)OCC2CCN(Cc3ccc(Br)cc3)CC2)ccc1O
inhibition (Mus musculus [4]): Active
IC50 (Acetylcholinesterase): > 30 µM
Activity [5]: inactive
cytotoxicity at 24 h, 40 µM [6]: 28%
Activity [7]: Active
Activity (Mus musculus [8]): Non-Toxic
inhibition in vivo at 100 µmol/kg (Mus musculus [9]): 30%
Activity (SH-SY5Y [10]): inactive
Activity [11]: Active
Activity (Mus musculus [12]): Active
EC50 [1]: 45.4 µM
Activity [13]: inactive
Activity (Mus musculus [14]): Active
Activity (SH-SY5Y [15]): Active
inhibition in vivo at 100 µmol/kg (Mus musculus [16]): 60%
Activity (Mus musculus [17]): Active
Activity (SH-SY5Y [18]): Toxic
Activity (Mus musculus [19]): Active
Activity (SH-SY5Y [3]): <50%

COc1cc(/C=C/C(=O)OCC2CCN(Cc3ccc(Cl)cc3)CC2)ccc1O
IC50 (Acetylcholinesterase): > 30 µM
EC50 [1]: 20.5 µM

COc1cc(/C=C/C(=O)OCC2CCN(Cc3ccc4c(c3)OCO4)CC2)ccc1O
IC50 (Acetylcholinesterase): > 30 µM
EC50 [1]: > 100 µM

COc1ccc(/C=C/C(=O)OCC2CCN(Cc3ccc(Br)cc3)CC2)cc1O
IC50 (Acetylcholinesterase): > 30 µM
EC50 [1]: > 100 µM

COc1ccc(/C=C/C(=O)O)cc1O [ISOFERULIC ACID]
EC50 [1]: > 100 µM

COc1ccc(/C=C/C(=O)OCC2CCN(Cc3ccc4c(c3)OCO4)CC2)cc1O
IC50 (Acetylcholinesterase): > 30 µM
EC50 [1]: > 100 µM
IC50 (SH-SY5Y [2]; sh-sy5y): Not Active

COc1cc(/C=C/C(=O)OCC2CCN(Cc3ccc([N+](=O)[O-])cc3)CC2)ccc1O
inhibition [20]: 4.3%
IC50 (Acetylcholinesterase): 16.7 µM
Activity [5]: inactive
cytotoxicity at 24 h, 40 µM [6]: 9%
Activity [7]: Active
fold change (FC) (SH-SY5Y [10]): 1.2
Activity [11]: Active
EC50 [1]: 46.7 µM
Activity [13]: inactive
inhibition [21]: 50%
Activity (SH-SY5Y [2]): Dose-dependent effect
IC50 (SH-SY5Y [2]; [23]): 25.9 µM

COc1ccc(/C=C/C(=O)OCC2CCN(Cc3ccc(N4CCOCC4)cc3)CC2)cc1O
IC50 (Acetylcholinesterase): > 30 µM
EC50 [1]: > 100 µM

COc1ccc2c(c1)c(CC(=O)O)c(C)n2C(=O)c1ccc(Cl)cc1 [INDOMETHACIN]
Activity (Mus musculus [22]): Active
inhibition in vivo at 100 µmol/kg (Mus musculus [9]): 50%
Activity (Mus musculus [12]): Active
Activity (Mus musculus [14]): Active
inhibition in vivo at 100 µmol/kg (Mus musculus [16]): 42%
Activity (Mus musculus [17]): Active

COc1ccc(/C=C/C(=O)OCC2CCN(Cc3ccc([N+](=O)[O-])cc3)CC2)cc1O
IC50 (Acetylcholinesterase): > 30 µM
EC50 [1]: > 100 µM

COc1cc(/C=C/C(=O)O)ccc1O [FERULATE]
EC50 [1]: 35.5 µM
IC50 (SH-SY5Y [2]; [23]): 11.8 µM

COc1ccc(/C=C/C(=O)OCC2CCN(Cc3ccc(Cl)cc3)CC2)cc1O
IC50 (Acetylcholinesterase): > 30 µM
EC50 [1]: 12.5 µM
